Results published in ChEMBL document CHEMBL3098070, “Rational design, synthesis and antitubercular evaluation of novel 2-(trifluoromethyl)phenothiazine-[1,2,3]triazole hybrids” (Bioorg Med Chem Lett, 2014).
≈ marks a conversion by molar mass, not a printed value.

Assays:
[1] = test system: Mycobacterium tuberculosis; assay: Antimycobacterial activity against Mycobacterium tuberculosis H37Rv ATCC 27294 assessed as parasite growth inhibition after 28 days by agar dilution method; type: functional; conditions: H37Rv ATCC 27294, 672 h
Procedure, shortened: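 Agar dilution in Middlebrook 7H11 with OADC; two-fold dilutions 50.0 to 0.4 µg/mL. Inoculum from fresh 7H11 slants, adjusted to 1 mg/mL wet weight in 0.05% Tween 80 saline, diluted 10-2 to 107 cfu/mL; 5 µL spotted per tube. Incubated 37 °C, read at 28 days. MIC = lowest concentration giving complete growth inhibition; triplicates.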

[2] = Cytotoxicity against HEK293T cells at 50 ug/ml after 72 hrs by MTT assay; type: cell-based, HEK-293T; conditions: human, read-out: INH
Procedure, shortened: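 HEK-293T human embryonic kidney cells exposed to compound at 50 µg/mL for 72 h; viability by cellular MTT conversion to formazan (non-radioactive cell proliferation kit); reported as percentage inhibition of cells.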

[3] = Selectivity index, ratio of cytotoxicity for HEK293T cells to MIC for Mycobacterium tuberculosis H37Rv; type: toxicity, cell-based, HEK-293T; conditions: human, read-out: Selectivity Index

## CCCCCc1cn(CC(=O)N2c3ccccc3Sc3ccc(C(F)(F)F)cc32)nn1
[1]
  MIC: 12.5 µg/mL (≈ 28 µM)

## O=C(Cn1cc(-c2ccc(-c3ccccc3)cc2)nn1)N1c2ccccc2Sc2ccc(C(F)(F)F)cc21
[1]
  MIC: 25 µg/mL (≈ 47.3 µM)

## O=C(Cn1cc(-c2cc3ccccc3c3ccccc23)nn1)N1c2ccccc2Sc2ccc(C(F)(F)F)cc21
[1]
  MIC: 12.5 µg/mL (≈ 22.6 µM)

## CC[C@@H](CO)NCCN[C@@H](CC)CO [ETHAMBUTOL]
[1]
  MIC: 3.13 µg/mL (≈ 15.3 µM)

## COc1ccc(-c2cn(CC(=O)N3c4ccccc4Sc4ccc(C(F)(F)F)cc43)nn2)c(C)c1
[1]
  MIC: 12.5 µg/mL (≈ 25.2 µM)

## NNC(=O)c1ccncc1 [ISONIAZID]
[1]
  MIC: 0.1 µg/mL (≈ 0.729 µM)

## CC(C)(C)c1ccc(-c2cn(CC(=O)N3c4ccccc4Sc4ccc(C(F)(F)F)cc43)nn2)cc1
[1]
  MIC: 25 µg/mL (≈ 49.2 µM)

## CCCCc1cn(CC(=O)N2c3ccccc3Sc3ccc(C(F)(F)F)cc32)nn1
[1]
  MIC: 25 µg/mL (≈ 57.8 µM)

## Cc1cccc(-c2cn(CC(=O)N3c4ccccc4Sc4ccc(C(F)(F)F)cc43)nn2)c1
[1]
  MIC: 25 µg/mL (≈ 53.6 µM)

## COc1cccc(-c2cn(CC(=O)N3c4ccccc4Sc4ccc(C(F)(F)F)cc43)nn2)c1
[2]
  cytotoxicity at 72 h, 50 ug/ml: 34.6%
[1]
  MIC: 6.25 µg/mL (≈ 13 µM)
[3]
  selectivity ratio: > 10

## O=C(Cn1cc(CCCO)nn1)N1c2ccccc2Sc2ccc(C(F)(F)F)cc21
[1]
  MIC: 12.5 µg/mL (≈ 28.8 µM)

## CCCCCc1ccc(-c2cn(CC(=O)N3c4ccccc4Sc4ccc(C(F)(F)F)cc43)nn2)cc1
[1]
  MIC: ≤ 25 µg/mL

## O=C(Cn1cc(-c2ccc([N+](=O)[O-])cc2)nn1)N1c2ccccc2Sc2ccc(C(F)(F)F)cc21
[1]
  MIC: 25 µg/mL (≈ 50.3 µM)

## O=C(Cn1cc(-c2ccsc2)nn1)N1c2ccccc2Sc2ccc(C(F)(F)F)cc21
[1]
  MIC: 25 µg/mL (≈ 54.5 µM)

## COc1ccc2cc(-c3cn(CC(=O)N4c5ccccc5Sc5ccc(C(F)(F)F)cc54)nn3)ccc2c1
[1]
  MIC: 25 µg/mL (≈ 46.9 µM)

## O=C(Cn1cc(-c2ccccc2)nn1)N1c2ccccc2Sc2ccc(C(F)(F)F)cc21
[1]
  MIC: 12.5 µg/mL (≈ 27.6 µM)

## Cc1ccc(-c2cn(CC(=O)N3c4ccccc4Sc4ccc(C(F)(F)F)cc43)nn2)cc1
[1]
  MIC: 25 µg/mL (≈ 53.6 µM)

## NC(=O)c1cnccn1 [PYRAZINAMIDE]
[1]
  MIC: 50 µg/mL (≈ 406 µM)

## O=C(Cn1cc(C2(O)CCCC2)nn1)N1c2ccccc2Sc2ccc(C(F)(F)F)cc21
[1]
  MIC: 12.5 µg/mL (≈ 27.1 µM)

## O=C(Cn1cc(-c2ccc(F)cc2F)nn1)N1c2ccccc2Sc2ccc(C(F)(F)F)cc21
[2]
  cytotoxicity at 72 h, 50 ug/ml: 30.6%
[1]
  MIC: 6.25 µg/mL (≈ 12.8 µM)
[3]
  selectivity ratio: > 10

## O=C(Cn1cc(CCc2ccccc2)nn1)N1c2ccccc2Sc2ccc(C(F)(F)F)cc21
[1]
  MIC: 25 µg/mL (≈ 52 µM)

## O=C(Cn1cc(-c2ccc(Cl)c(Cl)c2)nn1)N1c2ccccc2Sc2ccc(C(F)(F)F)cc21
[1]
  MIC: ≤ 25 µg/mL

## CC(=O)c1ccc(C)cc1OCc1cn(CC(=O)N2c3ccccc3Sc3ccc(C(F)(F)F)cc32)nn1
[1]
  MIC: 25 µg/mL (≈ 46.4 µM)

## CCCCCCc1cn(CC(=O)N2c3ccccc3Sc3ccc(C(F)(F)F)cc32)nn1
[2]
  cytotoxicity at 72 h, 50 ug/ml: 25.6%
[1]
  MIC: 6.25 µg/mL (≈ 13.6 µM)
[3]
  selectivity ratio: > 10

## O=C(Cn1cc(C2(O)CCCCC2)nn1)N1c2ccccc2Sc2ccc(C(F)(F)F)cc21
[1]
  MIC: 25 µg/mL (≈ 52.7 µM)
